Activity calls are given as the source filed them. The calls are words filed in the database; no cut-off is given here.
Experiments:
[1] = Apparent permeability across basolateral to apical side in human Caco2 cells; assay type: ADME, cell-based; conditions: Caco-2
SUMO-activating enzyme [2] = target: T1, SUMO-activating enzyme (Homo sapiens, UniProt Q9UBT2); test: Inhibition of SAE in human HCT116 cells assessed as redistribution of SUMO2/3 proteins from nucleus to cytosol preincubated for 2 hrs followed by compound washout and measured after 8 hrs by immunofluorescence assay; assay type: cell-based, HCT-116
T1 sequence (Q9UBE0 whole entry): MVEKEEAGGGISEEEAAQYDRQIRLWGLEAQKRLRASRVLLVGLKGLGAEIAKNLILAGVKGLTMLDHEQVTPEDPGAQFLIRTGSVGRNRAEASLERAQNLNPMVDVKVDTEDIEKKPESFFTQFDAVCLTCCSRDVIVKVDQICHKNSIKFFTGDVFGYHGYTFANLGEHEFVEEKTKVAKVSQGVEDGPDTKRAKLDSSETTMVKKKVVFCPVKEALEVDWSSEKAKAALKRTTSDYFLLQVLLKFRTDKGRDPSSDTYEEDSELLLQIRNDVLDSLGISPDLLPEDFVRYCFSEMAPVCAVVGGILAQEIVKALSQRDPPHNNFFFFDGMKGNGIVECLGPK
T1 sequence (Q9UBT2 whole entry): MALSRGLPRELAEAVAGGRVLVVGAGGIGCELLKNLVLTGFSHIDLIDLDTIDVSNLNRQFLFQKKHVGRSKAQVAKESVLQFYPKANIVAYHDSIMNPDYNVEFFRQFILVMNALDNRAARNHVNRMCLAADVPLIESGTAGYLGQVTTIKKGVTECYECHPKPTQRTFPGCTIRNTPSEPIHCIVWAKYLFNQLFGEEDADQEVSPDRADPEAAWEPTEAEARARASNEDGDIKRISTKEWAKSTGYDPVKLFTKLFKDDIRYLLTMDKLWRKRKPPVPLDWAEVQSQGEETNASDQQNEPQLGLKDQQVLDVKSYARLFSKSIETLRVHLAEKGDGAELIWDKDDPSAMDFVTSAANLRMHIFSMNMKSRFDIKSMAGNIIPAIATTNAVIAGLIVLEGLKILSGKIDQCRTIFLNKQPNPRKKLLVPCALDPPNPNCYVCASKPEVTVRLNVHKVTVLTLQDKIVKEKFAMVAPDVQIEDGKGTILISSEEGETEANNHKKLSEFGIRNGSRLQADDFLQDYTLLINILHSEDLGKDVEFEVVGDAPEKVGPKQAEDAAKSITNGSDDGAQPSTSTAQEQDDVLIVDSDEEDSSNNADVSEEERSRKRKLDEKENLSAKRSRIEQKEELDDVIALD
In short: (§1)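 Washout format of the SUMO2/3 immunofluorescence assay in HCT116 cells. Cells were exposed to a range of concentrations for 2 h, then washed free of compound.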

[3] = AUC in rat plasma at 1 mg/kg, iv; assay type: ADME, organism-based; parameters: dose 1 mg/kg
[4] = AUC in rat blood at 1 mg/kg, iv; assay type: ADME, organism-based; parameters: dose 1 mg/kg
[5] = Volume of distribution at steady state in rat blood at 1 mg/kg, iv; assay type: ADME, organism-based; conditions: read-out: Vdss
[6] = target: SUMO-activating enzyme (Homo sapiens) (UniProt Q9UBE0+Q9UBT2); test: Inhibition of SAE in human OCI-Ly10 cells xenografted in CB17 SCID mouse assessed as improvement in SUMO-inhibitor adduct durability at 25 mg/kg, iv and measured up to 48 hrs by mass spectrometry; assay type: organism-based; conditions: time hrs <=48
Carbonic anhydrase 1 = Carbonic anhydrase 1 (Homo sapiens, UniProt P00915); test: Inhibition of human erythrocyte CA1 using fluorescein diacetate as substrate at […] by fluorometric esterase assay
Chain of Carbonic anhydrase 1 (P00915 whole entry): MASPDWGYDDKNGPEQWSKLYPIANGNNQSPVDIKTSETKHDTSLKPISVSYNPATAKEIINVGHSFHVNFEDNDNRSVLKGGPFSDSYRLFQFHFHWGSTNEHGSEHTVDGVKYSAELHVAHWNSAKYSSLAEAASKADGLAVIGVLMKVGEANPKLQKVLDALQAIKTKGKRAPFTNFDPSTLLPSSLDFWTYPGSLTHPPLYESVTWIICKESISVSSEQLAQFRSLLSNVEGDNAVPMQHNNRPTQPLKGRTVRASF

[7] = Inhibition of recombinant UAE (unknown origin) in presence of ATP at Km concentration by HTRF assay; parameters: species or system Homo sapiens
OCI-Ly10 = test: Cytotoxicity against human OCI-LY10 cells assessed as reduction in cell viability after 72 hrs by CellTiter-Glo luminescent assay; assay type: functional, cell-based; conditions: OCI-Ly10, 72 h
[8] = Dissociation constant , pKa of the compound; assay type: physicochemical
[9] = Half life in rat plasma at 1 mg/kg, iv; assay type: ADME, organism-based
[10] = Clearance in rat blood at 1 mg/kg, iv; assay type: ADME, organism-based; conditions: in vivo
SUMO-activating enzyme [11] = target: T1, SUMO-activating enzyme; test: Inhibition of SAE in human HCT116 cells assessed as redistribution of SUMO2/3 proteins from nucleus to cytosol preincubated for 2 hrs followed by compound washout and measured immediately by immunofluorescence assay; assay type: cell-based, HCT-116; in short: as §1

Structure (SMILES): Cc1sc(C(=O)c2cncnc2N[C@@H]2C[C@H](COS(N)(=O)=O)[C@@H](O)C2)cc1[C@@H]1NCCc2ccc(Cl)cc21
- Papp B→A [1]: 46 ×10⁻⁶ cm/s
- IC50 (SUMO-activating enzyme [2]): 46 nM
- AUC [3]: 0.5 µM·h
- AUC [4]: 31.2 µM·h
- Vd [5]: 0.2 L/kg
- inhibition [6]: Active
- IC50 (Carbonic anhydrase 1): 90 nM
- IC50 [7]: > 1000 nM
- EC50 (OCI-Ly10): 4 nM
- pKa [8]: 3.6
- half-life [9]: 2.1 h
- clearance [10]: 1.67 mL/min/kg
- IC50 (SUMO-activating enzyme [11]): 32 nM

From ChEMBL document CHEMBL4834402, “Discovery of TAK-981, a First-in-Class Inhibitor of SUMO-Activating Enzyme for the Treatment of Cancer” (J Med Chem, 2021)
